Data reported in ChEMBL document CHEMBL5143611, “Antillatoxin-Stimulated Neurite Outgrowth Involves the Brain-Derived Neurotrophic Factor (BDNF) - Tropomyosin Related Kinase B (TrkB) Signaling Pathway” (J Nat Prod, 2022).
pEC50: −log10 of the molar value. Activity calls are given as the source filed them. The calls are words filed in the database; no cut-off is given here.

Key:
Cerebral cortex neuron [1] = test: Induction of BDNF release in Swiss Webster mouse immature cerebrocortical neuron assessed as increase in BDNF release at 100 to 3000 nM incubated for 4 days by sandwich ELISA method; assay type: functional, cell-based; settings: dose 100-3000 nM, time 4.0 day
In short: (§1)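 In situ sandwich ELISA. Plates coated overnight at 4 °C with anti-BDNF capture antibody, then blocked. Immature cortical neurons plated directly in the wells with BDNF standards and treated from 3 h after plating; 50 mM KCl served as comparator. After 4 days cells were washed off with TBST, and bound BDNF was detected with a polyclonal antibody for 2 h at RT.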

[2] = Induction of aspartate release in Swiss Webster mouse immature cerebrocortical neuron assessed as increase in aspartate concentration at 100 nM incubated for 2 hrs by HPLC based fluorescence method; assay type: functional, Cerebral cortex neuron
In short: (§2)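 Cortical neurons at 5 DIV in 96-well plates. Medium saved and cells washed in Locke's buffer, pH 7.4. Exposure in that buffer for 2 h at 22 °C, then three washes and return to the saved medium for 22 h at 37 °C. Medium then collected, derivatized with o-phthaldialdehyde and analysed by HPLC with fluorescence detection.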

Cerebral cortex neuron [3] = test: (§3) Induction of BDNF release in Swiss Webster mouse immature cerebrocortical neuron assessed as increase in BDNF release incubated for 4 days by sandwich ELISA method; assay type: functional, cell-based; settings: time 4.0 day, DDE = dose-dependent effect; in short: as §1
[4] = as §3; assay type: functional, cell-based; settings: Cerebral cortex neuron, 96 h; in short: as §1
[5] = Induction of aspartate release in Swiss Webster mouse immature cerebrocortical neuron assessed as increase in aspartate concentration at 30 nM incubated for 2 hrs by HPLC based fluorescence method; assay type: functional, Cerebral cortex neuron; in short: as §2
[6] = target: BDNF/NT-3 growth factors receptor (Mus musculus) (UniProt P15209); test: Activation of TrkB receptor in Swiss Webster mouse immature cerebrocortical neuron assessed as phosphorylation of TrkB at Tyr516 residue at 30 nM incubated for 30 mins by western blot analysis; assay type: cell-based; settings: filed as activator
In short: (§4)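 DIV-1 cortical neurons in six-well plates exposed to 30 nM for 30 min at 37 °C. Where antagonists were used, 15 min preincubation. Exposure stopped on ice, cells washed in cold PBS and lysed 30 min at 4 °C. Protein measured by Bradford. Equal protein run on 10% SDS-PAGE, blotted to PVDF, probed with specific antibodies, ECL detection.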

[7] = target: BDNF/NT-3 growth factors receptor (Homo sapiens) (UniProt Q16620); test: Activation of full length isoform of TrkB receptor (unknown origin) expressed in mouse cerebrocortical neuron assessed as increase in neurite length at 30 nM incubated for 24 hrs by DiI dye based microscopic analysis; assay type: cell-based; settings: filed as activator
In short: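 E16 mouse cortical neurons plated at 0.5 × 10^6/well and lipofected 2 h after plating with 0.5 µg gene-of-interest plasmid or empty vector plus 0.25 µg GFP plasmid. 30 nM or vehicle added 3 h after transfection. Neurons imaged at DIV-2.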

Cerebral cortex neuron [8] = test: Induction of glutamate release in Swiss Webster mouse immature cerebrocortical neuron assessed as increase in glutamate release at 30 to 100 nM incubated for 2 hrs by HPLC based fluorescence method; assay type: functional, cell-based; settings: dose 30-100 nM; in short: as §2
[9] = target: RAC-alpha serine/threonine-protein kinase (Mus musculus) (UniProt P31750); test: Activation of Akt signalling pathway in Swiss Webster mouse immature cerebrocortical neuron assessed as increase in AKT phosphorylation of Ser473 by measuring fold change at […] incubated for 24 hrs by western blot analysis; assay type: cell-based; settings: filed as activator, dose lower 10.0 µM
Cerebral cortex neuron [10] = test: Induction of BDNF release in Swiss Webster mouse immature cerebrocortical neuron assessed as increase in BDNF synthesis at 30 nM incubated for 30 mins by western blot analysis; assay type: functional, cell-based; in short: as §4
[11] = Induction of glutamate release in Swiss Webster mouse immature cerebrocortical neuron assessed as increase in glutamate release at 30 nM incubated for 2 hrs by HPLC based fluorescence method; assay type: functional, Cerebral cortex neuron; in short: as §2
[12] = target: Serine/threonine-protein kinase mTOR (Mus musculus) (UniProt Q9JLN9); test: Activation of mTOR signalling pathway in Swiss Webster mouse immature cerebrocortical neuron assessed as increase in mTOR phosphorylation at Ser2448 at […] incubated for 3 hrs by western blot analysis; assay type: cell-based; settings: filed as activator
[13] = Induction of glutamate release in Swiss Webster mouse immature cerebrocortical neuron assessed as increase in glutamate release at 100 nM incubated for 2 hrs by HPLC based fluorescence method; assay type: functional, Cerebral cortex neuron; in short: as §2

Chain of BDNF/NT-3 growth factors receptor (Homo sapiens) (Q16620 32-822 limits assumed): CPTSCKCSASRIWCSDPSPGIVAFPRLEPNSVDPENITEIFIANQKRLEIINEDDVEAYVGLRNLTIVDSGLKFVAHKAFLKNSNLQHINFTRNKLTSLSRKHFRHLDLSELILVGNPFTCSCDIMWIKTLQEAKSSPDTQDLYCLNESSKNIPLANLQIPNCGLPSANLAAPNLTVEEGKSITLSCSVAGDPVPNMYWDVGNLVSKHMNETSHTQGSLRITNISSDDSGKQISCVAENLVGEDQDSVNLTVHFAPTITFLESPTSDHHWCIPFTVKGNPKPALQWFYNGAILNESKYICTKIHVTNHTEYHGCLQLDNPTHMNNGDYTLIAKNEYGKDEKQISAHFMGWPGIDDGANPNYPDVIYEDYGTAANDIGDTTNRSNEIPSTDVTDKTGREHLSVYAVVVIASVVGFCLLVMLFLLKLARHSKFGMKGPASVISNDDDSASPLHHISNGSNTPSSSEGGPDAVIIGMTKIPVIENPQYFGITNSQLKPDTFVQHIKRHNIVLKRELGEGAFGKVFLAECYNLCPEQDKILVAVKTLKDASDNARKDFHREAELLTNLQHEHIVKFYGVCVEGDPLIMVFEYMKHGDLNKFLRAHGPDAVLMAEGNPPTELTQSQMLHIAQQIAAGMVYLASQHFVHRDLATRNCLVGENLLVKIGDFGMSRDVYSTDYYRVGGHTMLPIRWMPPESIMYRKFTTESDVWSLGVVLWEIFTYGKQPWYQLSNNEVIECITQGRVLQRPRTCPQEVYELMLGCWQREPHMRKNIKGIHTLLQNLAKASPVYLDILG
Chain of RAC-alpha serine/threonine-protein kinase (Mus musculus) (P31750 whole entry): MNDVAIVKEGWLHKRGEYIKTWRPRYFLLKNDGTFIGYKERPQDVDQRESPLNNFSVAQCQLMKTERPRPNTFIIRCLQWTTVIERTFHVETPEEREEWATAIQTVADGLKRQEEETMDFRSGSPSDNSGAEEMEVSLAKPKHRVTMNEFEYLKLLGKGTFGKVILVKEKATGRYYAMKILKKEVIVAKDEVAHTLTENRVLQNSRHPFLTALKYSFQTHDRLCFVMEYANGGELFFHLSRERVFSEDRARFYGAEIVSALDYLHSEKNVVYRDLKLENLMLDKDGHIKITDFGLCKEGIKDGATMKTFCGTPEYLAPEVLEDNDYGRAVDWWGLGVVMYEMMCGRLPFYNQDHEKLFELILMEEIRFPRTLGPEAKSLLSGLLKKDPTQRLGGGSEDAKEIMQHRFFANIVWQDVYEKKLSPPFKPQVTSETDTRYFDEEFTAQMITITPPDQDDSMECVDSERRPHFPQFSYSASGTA
Chain of BDNF/NT-3 growth factors receptor (Mus musculus) (P15209 whole entry): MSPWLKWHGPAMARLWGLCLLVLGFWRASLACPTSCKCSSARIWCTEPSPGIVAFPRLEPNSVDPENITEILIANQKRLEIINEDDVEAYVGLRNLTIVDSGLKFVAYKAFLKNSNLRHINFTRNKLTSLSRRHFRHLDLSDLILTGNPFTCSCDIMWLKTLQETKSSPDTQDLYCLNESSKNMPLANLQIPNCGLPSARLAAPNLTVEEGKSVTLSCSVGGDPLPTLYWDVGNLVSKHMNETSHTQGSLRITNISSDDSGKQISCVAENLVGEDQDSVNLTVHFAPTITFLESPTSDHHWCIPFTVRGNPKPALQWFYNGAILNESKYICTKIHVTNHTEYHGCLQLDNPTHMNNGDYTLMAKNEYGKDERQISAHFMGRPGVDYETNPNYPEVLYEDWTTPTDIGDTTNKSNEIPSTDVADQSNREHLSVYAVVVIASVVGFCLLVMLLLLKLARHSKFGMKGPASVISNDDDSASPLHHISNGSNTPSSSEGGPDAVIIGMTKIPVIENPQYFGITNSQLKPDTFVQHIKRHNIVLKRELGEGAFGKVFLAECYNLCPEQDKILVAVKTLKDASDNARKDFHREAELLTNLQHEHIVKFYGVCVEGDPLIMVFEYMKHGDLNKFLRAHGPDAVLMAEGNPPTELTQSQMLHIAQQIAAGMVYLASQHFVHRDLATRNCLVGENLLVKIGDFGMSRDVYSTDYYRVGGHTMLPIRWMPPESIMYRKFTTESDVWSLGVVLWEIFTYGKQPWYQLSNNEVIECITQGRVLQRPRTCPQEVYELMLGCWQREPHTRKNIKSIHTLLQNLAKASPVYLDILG

C=C1CC(=O)N[C@@H](C)C(=O)N(C)[C@@H](C(C)C)C(=O)NCC(=O)O[C@@H](/C(C)=C/C(C)=C/C(C)(C)C)[C@@H]1C [ANTILLATOXIN]
Activity (Cerebral cortex neuron [1]): Active | Activity [2]: 1.73 µM | Activity (Cerebral cortex neuron [3]): Dde | pEC50 [4]: 6.35 | Activity [5]: 1.81 µM | Activity [6]: Active | Activity [7]: Active | Activity (Cerebral cortex neuron [8]): Active | fold change (FC) [9]: 3 | Activity (Cerebral cortex neuron [10]): Active | Activity [11]: 2.32 µM | fold change (FC) [12]: 2 | Activity [13]: 2.07 µM
